Results reported in ChEMBL document CHEMBL1135739, “Radiolabeled amino acids for tumor imaging with PET: radiosynthesis and biological evaluation of 2-amino-3-[18F]fluoro-2-methylpropanoic acid and 3-[18F]fluoro-2-methyl-2-(methylamino)propanoic acid” (J Med Chem, 2002).

How the values were obtained:
Rattus norvegicus [1] = species: Rattus norvegicus; assay: Radioactivity distribution in kidney of normal fischer rat after injection of [18F]fluoro-2-methylpropanoic acid after 5 min.; format: ADME, organism-based; conditions: in vivo
Summary of the method: (§1)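 Male Fischer 344 rats (200–250 g), fed ad libitum, anesthetized with intramuscular ketamine:xylazine (1:1, 0.1 mL/100 g). About 85 μCi tracer in 0.3 mL sterile water was given by tail-vein catheter. Groups of four were killed at 5, 30, 60 or 120 min. Tissues were weighed and gamma-counted against dose standards, decay-corrected, and expressed as %ID/g (mean ± standard error).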

Rattus norvegicus [2] = species: Rattus norvegicus; assay: Radioactivity distribution in testis of tumor-bearing fischer rat after injection of [18F]fluoro-2-methylpropanoic acid after 120 min; format: ADME, organism-based; conditions: in vivo, 2 h
Summary of the method: (§2)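 Male Fischer rats had 4×10^4 9L gliosarcoma cells implanted stereotactically into the brain, 3 mm right of midline, 1 mm anterior to bregma, 5 mm deep. They were used 17–19 days later. Awake, restrained rats got ~35 μCi in 0.3 mL sterile water by tail vein and were killed at 5, 60 or 120 min. Tissues, tumor and contralateral brain were gamma-counted, decay-corrected, as %ID/g, mean ± SE, n = 4–5.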

Rattus norvegicus [3] = species: Rattus norvegicus; assay: Radioactivity distribution in bone of tumor-bearing fischer rat after injection of [18F]fluoro-2-methylpropanoic acid after 120 min; format: ADME, organism-based, Bone element; conditions: in vivo, 2 h
Summary of the method: (§3)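 Male Fischer 344 rats carried intracranial 9L gliosarcoma, implanted stereotactically (4×10^4 cells) and used 17–19 days later. Awake restrained rats got ~35 μCi of tracer in 0.3 mL sterile water by tail-vein injection and were killed at 5, 60 or 120 min. Tissues were weighed and gamma-counted, and counts were decay-corrected to %ID/g. Results are mean ± standard error; n = 4 at 5 and 120 min, n = 5 at 60 min.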

Rattus norvegicus [4] = species: Rattus norvegicus; assay: Radioactivity distribution in spleen of tumor-bearing fischer rat after injection of [18F]fluoro-2-methylpropanoic acid after 60 min; format: ADME, organism-based; conditions: in vivo, 1 h; summary of the method: as §2
Rattus norvegicus [5] = species: Rattus norvegicus; assay: Radioactivity distribution in heart of tumor-bearing fischer rat after injection of [18F]fluoro-2-methylpropanoic acid after 60 min; format: ADME, organism-based; conditions: in vivo, 1 h; summary of the method: as §3
Rattus norvegicus [6] = species: Rattus norvegicus; assay: Radioactivity distribution in liver of normal fischer rat after injection of [18F]fluoro-2-methylpropanoic acid after 30 min.; format: ADME, organism-based; conditions: in vivo, 0.5 h; summary of the method: as §1
Rattus norvegicus [7] = species: Rattus norvegicus; assay: Radioactivity distribution in brain of normal fischer rat after injection of [18F]fluoro-2-methylpropanoic acid after 30 min.; format: ADME, organism-based; conditions: in vivo, 0.5 h
Summary of the method: (§4)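 Normal male Fischer 344 rats (200–250 g), anesthetized with i.m. ketamine:xylazine (1:1), got ~85 μCi of tracer in 0.3 mL sterile water i.v. via tail-vein catheter. Groups of four were killed at 5, 30, 60 or 120 min. Tissues were weighed and gamma-counted against dose standards, and counts were decay-corrected to %ID/g. Results are mean ± standard error (n = 4), compared by one-way ANOVA.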

Rattus norvegicus [8] = species: Rattus norvegicus; assay: Radioactivity distribution in muscle of tumor-bearing fischer rat after injection of [18F]-fluoro-2-methylpropanoic acid after 5 min; format: ADME, organism-based, Muscle tissue; conditions: in vivo
Summary of the method: (§5)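 Male Fischer 344 rats carried intracranial 9L gliosarcoma, stereotactically implanted (4×10^4 cells) and used 17–19 days later. Awake, restrained animals received about 35 μCi tracer in 0.3 mL sterile water via the tail vein and were killed at 5, 60 or 120 min (n = 4–5). Tissues were weighed, gamma-counted, decay-corrected and reported as %ID/g ± standard error.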

Rattus norvegicus [9] = species: Rattus norvegicus; assay: Radioactivity distribution in blood of normal fischer rat after injection of [18F]fluoro-2-methylpropanoic acid after 30 min.; format: ADME, organism-based; conditions: in vivo, 0.5 h; summary of the method: as §4
Rattus norvegicus [10] = species: Rattus norvegicus; assay: Radioactivity distribution in blood of normal fischer rat after injection of [18F]fluoro-2-methylpropanoic acid after 5 min.; format: ADME, organism-based; conditions: in vivo; summary of the method: as §4
Rattus norvegicus [11] = species: Rattus norvegicus; assay: Radioactivity distribution in pancreas of tumor-bearing fischer rat after injection of [18F]fluoro-2-methylpropanoic acid after 120 min; format: ADME, organism-based; conditions: in vivo, 2 h; summary of the method: as §5
Rattus norvegicus [12] = species: Rattus norvegicus; assay: Radioactivity distribution in pancreas of normal fischer rat after injection of [18F]fluoro-2-methylpropanoic acid after 5 min.; format: ADME, organism-based; conditions: in vivo; summary of the method: as §1
Rattus norvegicus [13] = species: Rattus norvegicus; assay: Radioactivity distribution in heart of normal fischer rat after injection of [18F]fluoro-2-methylpropanoic acid after 30 min.; format: ADME, organism-based; conditions: in vivo, 0.5 h; summary of the method: as §4
Rattus norvegicus [14] = species: Rattus norvegicus; assay: Radioactivity distribution in testis of normal fischer rat after injection of [18F]fluoro-2-methylpropanoic acid after 120 min.; format: ADME, organism-based; conditions: in vivo, 2 h
Summary of the method: (§6)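 Male Fischer 344 rats (200–250 g), fed ad libitum, under intramuscular ketamine:xylazine anesthesia, got ~85 μCi radiotracer in 0.3 mL sterile water by tail-vein catheter. Groups of four were killed at 5, 30, 60 or 120 min. Dissected tissues were weighed and gamma-counted with dose standards. Counts were decay-corrected and given as %ID/g, mean ± standard error. Tissues were compared by one-way ANOVA.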

Rattus norvegicus [15] = species: Rattus norvegicus; assay: Radioactivity distribution in testis of tumor-bearing fischer rat after injection of [18F]fluoro-2-methylpropanoic acid after 5 min; format: ADME, organism-based; conditions: in vivo; summary of the method: as §2
Rattus norvegicus [16] = species: Rattus norvegicus; assay: Radioactivity distribution in tumor of tumor-bearing fischer rat after injection of [18F]fluoro-2-methylpropanoic acid after 60 min; format: ADME, organism-based; conditions: in vivo, 1 h; summary of the method: as §2
Rattus norvegicus [17] = species: Rattus norvegicus; assay: Radioactivity distribution in bone of normal fischer rat after injection of [18F]fluoro-2-methylpropanoic acid after 120 min.; format: ADME, organism-based, Bone element; conditions: in vivo, 2 h; summary of the method: as §4
Rattus norvegicus [18] = species: Rattus norvegicus; assay: Radioactivity distribution in lung of normal fischer rat after injection of [18F]fluoro-2-methylpropanoic acid after 30 min.; format: ADME, organism-based; conditions: in vivo, 0.5 h; summary of the method: as §1
Rattus norvegicus [19] = species: Rattus norvegicus; assay: Radioactivity distribution in blood of tumor-bearing fischer rat after injection of [18F]fluoro-2-methylpropanoic acid after 5 min; format: ADME, organism-based; conditions: in vivo; summary of the method: as §3
Rattus norvegicus [20] = species: Rattus norvegicus; assay: Radioactivity distribution in brain of tumor-bearing fischer rat after injection of [18F]fluoro-2-methylpropanoic acid after 5 min; format: ADME, organism-based; conditions: in vivo; summary of the method: as §3
Rattus norvegicus [21] = species: Rattus norvegicus; assay: Radioactivity distribution in spleen of tumor-bearing fischer rat after injection of [18F]fluoro-2-methylpropanoic acid after 120 min; format: ADME, organism-based; conditions: in vivo, 2 h; summary of the method: as §2
Rattus norvegicus [22] = species: Rattus norvegicus; assay: Radioactivity distribution in muscle of tumor-bearing fischer rat after injection of [18F]fluoro-2-methylpropanoic acid after 120 min; format: ADME, organism-based, Muscle tissue; conditions: in vivo, 2 h; summary of the method: as §5
Rattus norvegicus [23] = species: Rattus norvegicus; assay: Radioactivity distribution in bone of tumor-bearing fischer rat after injection of [18F]fluoro-2-methylpropanoic acid after 60 min; format: ADME, organism-based, Bone element; conditions: in vivo, 1 h; summary of the method: as §3
Rattus norvegicus [24] = species: Rattus norvegicus; assay: Radioactivity distribution in brain of normal fischer rat after injection of [18F]fluoro-2-methylpropanoic acid after 60 min.; format: ADME, organism-based; conditions: in vivo, 1 h; summary of the method: as §4
Rattus norvegicus [25] = species: Rattus norvegicus; assay: Radioactivity distribution in heart of normal fischer rat after injection of [18F]fluoro-2-methylpropanoic acid after 5 min.; format: ADME, organism-based; conditions: in vivo; summary of the method: as §4
Rattus norvegicus [26] = species: Rattus norvegicus; assay: Radioactivity distribution in heart of tumor-bearing fischer rat after injection of [18F]fluoro-2-methylpropanoic acid after 120 min; format: ADME, organism-based; conditions: in vivo, 2 h; summary of the method: as §3
Rattus norvegicus [27] = species: Rattus norvegicus; assay: Radioactivity distribution in spleen of normal fischer rat after injection of [18F]fluoro-2-methylpropanoic acid after 30 min.; format: ADME, organism-based; conditions: in vivo, 0.5 h; summary of the method: as §6
Rattus norvegicus [28] = species: Rattus norvegicus; assay: Radioactivity distribution in kidney of tumor-bearing fischer rat after injection of [18F]fluoro-2-methylpropanoic acid after 60 min; format: ADME, organism-based; conditions: in vivo, 1 h; summary of the method: as §5
Rattus norvegicus [29] = species: Rattus norvegicus; assay: Radioactivity distribution in pancreas of normal fischer rat after injection of [18F]fluoro-2-methylpropanoic acid after 60 min.; format: ADME, organism-based; conditions: in vivo, 1 h; summary of the method: as §1
Rattus norvegicus [30] = species: Rattus norvegicus; assay: Radioactivity distribution in brain of tumor-bearing fischer rat after injection of [18F]fluoro-2-methylpropanoic acid after 120 min; format: ADME, organism-based; conditions: in vivo, 2 h; summary of the method: as §3
Rattus norvegicus [31] = species: Rattus norvegicus; assay: Radioactivity distribution in bone of normal fischer rat after injection of [18F]-fluoro-2-methylpropanoic acid after 30 min.; format: ADME, organism-based, Bone element; conditions: in vivo, 0.5 h; summary of the method: as §4
Rattus norvegicus [32] = species: Rattus norvegicus; assay: Radioactivity distribution in tumor of tumor-bearing fischer rat after injection of [18F]fluoro-2-methylpropanoic acid after 5 min; format: ADME, organism-based; conditions: in vivo; summary of the method: as §2
Rattus norvegicus [33] = species: Rattus norvegicus; assay: Radioactivity distribution in lung of normal fischer rat after injection of [18F]-fluoro-2-methylpropanoic acid after 60 min.; format: ADME, organism-based; conditions: in vivo, 1 h; summary of the method: as §1
Rattus norvegicus [34] = species: Rattus norvegicus; assay: Radioactivity distribution in blood of normal fischer rat after injection of [18F]fluoro-2-methylpropanoic acid after 60 min.; format: ADME, organism-based; conditions: in vivo, 1 h; summary of the method: as §4

CC(N)(C[18F])C(=O)O.Cl (centres undefined)
ID/g (Rattus norvegicus [1]): 6.36% | ID/g (Rattus norvegicus [2]): 0.11% | ID/g (Rattus norvegicus [3]): 0.16% | ID/g (Rattus norvegicus [4]): 0.55% | ID/g (Rattus norvegicus [5]): 0.33% | ID/g (Rattus norvegicus [6]): 0.56% | ID/g (Rattus norvegicus [7]): 0.05% | ID/g (Rattus norvegicus [8]): 0.39% | ID/g (Rattus norvegicus [9]): 0.25% | ID/g (Rattus norvegicus [10]): 0.53% | ID/g (Rattus norvegicus [11]): 1.42% | ID/g (Rattus norvegicus [12]): 3.46% | ID/g (Rattus norvegicus [13]): 0.29% | ID/g (Rattus norvegicus [14]): 0.1% | ID/g (Rattus norvegicus [15]): 0.22% | ID/g (Rattus norvegicus [16]): 1.96% | ID/g (Rattus norvegicus [17]): 0.13% | ID/g (Rattus norvegicus [18]): 0.54% | ID/g (Rattus norvegicus [19]): 0.72% | ID/g (Rattus norvegicus [20]): 0.035% | ID/g (Rattus norvegicus [21]): 0.32% | ID/g (Rattus norvegicus [22]): 0.21% | ID/g (Rattus norvegicus [23]): 0.25% | ID/g (Rattus norvegicus [24]): 0.06% | ID/g (Rattus norvegicus [25]): 0.29% | ID/g (Rattus norvegicus [26]): 0.22% | ID/g (Rattus norvegicus [27]): 0.54% | ID/g (Rattus norvegicus [28]): 6.2% | ID/g (Rattus norvegicus [29]): 2.95% | ID/g (Rattus norvegicus [30]): 0.05% | ID/g (Rattus norvegicus [31]): 0.22% | ID/g (Rattus norvegicus [32]): 0.91% | ID/g (Rattus norvegicus [33]): 0.44% | ID/g (Rattus norvegicus [34]): 0.22%
